Measured values from ChEMBL document CHEMBL4017460, “A Tobramycin Vector Enhances Synergy and Efficacy of Efflux Pump Inhibitors against Multidrug-Resistant Gram-Negative Bacteria” (J Med Chem, 2017).
The source made the active and inactive calls. No cut-off for these calls is given here.

Experiments:
[1] = Toxicity in Galleria mellonella assessed as death at 100 mg/kg after 24 hrs relative to control; assay type: organism-based; details: in vivo, read-out: Activity
Pseudomonas aeruginosa [2] = test: Inhibition of RND efflux pump in Pseudomonas aeruginosa isolate P262-101856 assessed as potentiation of minocycline-induced antibacterial activity by measuring minocycline MIC at 8 ug/ml after 18 to 24 hrs by microbroth dilution assay (reference value: 128 to 256 ug/ml)
Outline: (§1)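 Absolute minocycline MIC taken from checkerboard broth dilution with a fixed 8 μg/mL adjuvant. Inoculum was a 0.5 McFarland saline suspension diluted 1:50 in MHB, incubated 37 °C for 18 h. MIC is the lowest concentration with no growth.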

[3] = Cytotoxicity against human JIMT1 cells assessed as reduction in cell viability after 24 hrs by MTS assay; assay type: cell-based, JIMT-1
[4] = tested on: Pseudomonas aeruginosa PAO1; test: Inhibition of RND efflux pump in Pseudomonas aeruginosa PAO1 assessed as potentiation of minocycline-induced antibacterial activity by measuring ratio of minocycline MIC after 25 serial passages to minocycline MIC at sub-MIC after 18 to 24 hrs by microbroth dilution assay
[5] = tested on: Pseudomonas aeruginosa PAO1; test: Inhibition of RND efflux pump in Pseudomonas aeruginosa PAO1 assessed as potentiation of minocycline-induced antibacterial activity by measuring fold reduction in minocycline MIC at 8 ug/ml after 18 to 24 hrs by microbroth dilution assay relative to minocycline alone; outline: as §1
[6] = tested on: Pseudomonas aeruginosa PAO1; test: Inhibition of RND efflux pump in Pseudomonas aeruginosa PAO1 assessed as potentiation of minocycline-induced bactericidal activity up to 1 time antibacterial MIC after 9 hrs by serial dilution assay
Pseudomonas aeruginosa [7] = test: Inhibition of RND efflux pump in colistin-resistant Pseudomonas aeruginosa isolate 91433 assessed as potentiation of minocycline-induced antibacterial activity at 0.25 times antibacterial MIC after 18 to 24 hrs by checker board assay
Outline: (§2)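 Checkerboard broth microdilution: antibiotic 2-fold diluted along one axis, adjuvant 2-fold diluted along the other. Overnight culture standardized to 0.5 McFarland in saline, diluted 1:50 in MHB, added to wells, 37 °C for 18 h. MIC is the lowest concentration with no growth. FIC = MIC in combination / MIC alone; FICI = sum of the two FICs; FICI ≤0.5 is synergy.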

Pseudomonas aeruginosa [8] = test: Inhibition of RND efflux pump in colistin-resistant Pseudomonas aeruginosa isolate 91433 assessed as potentiation of minocycline-induced antibacterial activity by measuring fold reduction in minocycline MIC at 0.25 times antibacterial MIC after 18 to 24 hrs by microbroth dilution assay; outline: as §2
Pseudomonas aeruginosa [9] = test: Inhibition of RND efflux pump in Pseudomonas aeruginosa isolate […] assessed as potentiation of minocycline-induced antibacterial activity by measuring minocycline MIC at 0.25 times antibacterial MIC after 18 to 24 hrs by microbroth dilution assay (reference value: 64 ug/ml); details: isolate P262-104354; outline: as §2
[10] = Cytotoxicity against human DU145 cells assessed as reduction in cell viability after 24 hrs by MTS assay; assay type: cell-based, DU-145
Pseudomonas aeruginosa [11] = test: Inhibition of RND efflux pump in Pseudomonas aeruginosa isolate P264-104354 assessed as potentiation of minocycline-induced antibacterial activity at 0.25 times antibacterial MIC after 18 to 24 hrs by checker board assay
Outline: as §2, with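 “in MHB:” for “broth microdilution:”, “test agent” for “adjuvant”, “wells, incubated” for “wells,”, “FIC index” for “FICI”, “both FICs.” for “the two FICs; FICI ≤0.5 is synergy.”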

Pseudomonas aeruginosa [12] = test: Inhibition of RND efflux pump in colistin-resistant Pseudomonas aeruginosa isolate 91433 assessed as potentiation of minocycline-induced antibacterial activity by measuring minocycline MIC at 0.25 times antibacterial MIC after 18 to 24 hrs by microbroth dilution assay (reference value: 32 ug/ml); outline: as §2
Pseudomonas aeruginosa [13] = test: Inhibition of RND efflux pump in Pseudomonas aeruginosa isolate P264-104354 assessed as potentiation of minocycline-induced antibacterial activity at 8 ug/ml after 18 to 24 hrs by checker board assay
Outline: as §2, with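 “in MHB:” for “broth microdilution:”, “test agent” for “adjuvant”, “wells, incubated” for “wells,”, “FIC index” for “FICI”, “both FICs.” for “the two FICs; FICI ≤0.5 is synergy.”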

Pseudomonas aeruginosa [14] = test: Antibacterial activity against XDR Pseudomonas aeruginosa isolate P262-101856 infected in Galleria mellonella assessed as protection against bacterial infection by measuring larval death at 75 mg/kg up to 24 hrs relative to control; assay type: functional
Outline: (§3)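 G. mellonella larvae infected with 1.0 × 10^5/mL CFU of XDR P. aeruginosa 101856. A single-dose injection of agent, alone or with minocycline, given 2 h post-infection. Survival scored up to 24 h. 15 larvae per experiment from different batches, two experiments per dosage (n = 30). Significance 0 vs 24 h at P ≤ 0.05.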

Pseudomonas aeruginosa [15] = test: (§4) Inhibition of RND efflux pump in XDR Pseudomonas aeruginosa isolate P262-101856 infected in Galleria mellonella assessed as potentiation of minocycline-induced antibacterial activity by measuring larval survival rate at 75 mg/kg co-treated with 75 mg/kg minocycline measured after 24 hrs relative to control; assay type: organism-based; outline: as §3
Galleria mellonella = test: Toxicity in Galleria mellonella assessed as death at 200 mg/kg up to 96 hrs; assay type: organism-based; details: in vivo
Pseudomonas aeruginosa [16] = test: Inhibition of RND efflux pump in colistin-resistant Pseudomonas aeruginosa isolate 91433 assessed as potentiation of minocycline-induced antibacterial activity by measuring minocycline MIC at 8 ug/ml after 18 to 24 hrs by microbroth dilution assay (reference value: 32 ug/ml); outline: as §2
Pseudomonas aeruginosa [17] = test: Inhibition of RND efflux pump in colistin-resistant Pseudomonas aeruginosa isolate 91433 assessed as potentiation of minocycline-induced antibacterial activity by measuring fold reduction in minocycline MIC at 8 ug/ml after 18 to 24 hrs by microbroth dilution assay; outline: as §2
[18] = tested on: Pseudomonas aeruginosa PAO1; test: Inhibition of RND efflux pump in Pseudomonas aeruginosa PAO1 assessed as potentiation of minocycline-induced bactericidal activity at 0.5 times antibacterial MIC up to 24 hrs by serial dilution assay
[19] = Hemolytic activity against ovine erythrocytes at 1000 ug/ml after 30 mins relative to control; assay type: ADME, cell-based, Ovis aries, Erythrocyte; details: sheep, read-out: Activity
Pseudomonas aeruginosa [20] = test: as §4, with “37.5” for “75”; assay type: organism-based; outline: as §3
Pseudomonas aeruginosa [21] = test: Inhibition of RND efflux pump in colistin-resistant Pseudomonas aeruginosa isolate 91433 assessed as potentiation of minocycline-induced antibacterial activity at 8 ug/ml after 18 to 24 hrs by checker board assay; outline: as §2
Pseudomonas aeruginosa [22] = test: Inhibition of RND efflux pump in Pseudomonas aeruginosa isolate […] assessed as potentiation of minocycline-induced antibacterial activity by measuring minocycline MIC at 8 ug/ml after 18 to 24 hrs by microbroth dilution assay (reference value: 64 ug/ml); details: isolate P262-104354; outline: as §1

| Compound | MIC (Pseudomonas aeruginosa [2]) [µg/mL] | Ratio [4] | fold change (FC) [5] | fractional inhibitory concentration index (FICI) (Pseudomonas aeruginosa [13]) | Activity (Pseudomonas aeruginosa [14]) [%] | Survival (Pseudomonas aeruginosa [15]) [%] | Activity (Galleria mellonella) | MIC (Pseudomonas aeruginosa [16]) [µg/mL] | fold change (FC) (Pseudomonas aeruginosa [17]) | inhibition [18] | hemolysis at 0.5 h, 1000 ug/ml [19] [%] | fractional inhibitory concentration index (FICI) (Pseudomonas aeruginosa [21]) | MIC (Pseudomonas aeruginosa [22]) [µg/mL] | also measured |
| --- | --- | --- | --- | --- | --- | --- | --- | --- | --- | --- | --- | --- | --- | --- |
| NC[C@H]1C[C@H](C(=O)N[C@H](CCc2ccccc2)C(=O)Nc2ccc3ccccc3c2)N(CCCCCCCCCCCCO[C@@H]2[C@@H](O[C@H]3O[C@H](CO)[C@@H](O)[C@H](N)[C@H]3O)[C@H](N)C[C@H](N)[C@H]2O[C@H]2O[C@H](CN)[C@@H](O)C[C@H]2N)C1 | < 1 | 2 | 64 | – | – | – | – | – | – | – | – | – | – | mortality at 24 h [1]: 100%; CC50 at 24 h [3]: > 30 µM; inhibition [6]: Active; fractional inhibitory concentration index (FICI) (Pseudomonas aeruginosa [7]): 0.16; fold change (FC) (Pseudomonas aeruginosa [8]): 8 to 256; MIC (Pseudomonas aeruginosa [9]): < 0.5 µg/mL; CC50 at 24 h [10]: > 30 µM; fractional inhibitory concentration index (FICI) (Pseudomonas aeruginosa [11]): 0.25; MIC (Pseudomonas aeruginosa [12]): 0.25 µg/mL |
| Cl.Cl.Cl.Cl.Cl.Cl.Cl.NC[C@H]1O[C@H](O[C@H]2[C@H](OCCCCCCCCCCCCN3CCN(Cc4cccc5ccccc45)CC3)[C@@H](O[C@H]3O[C@H](CO)[C@@H](O)[C@H](N)[C@H]3O)[C@H](N)C[C@@H]2N)[C@H](N)C[C@@H]1O | 4 | – | 16 | 0.03 | 100 | 77 | Non-Toxic | 0.25 | 8 to 256 | Active | ≤ 5 | 0.13 | < 0.5 | Survival (Pseudomonas aeruginosa [20]): 10% |
| Cl.Cl.Cl.Cl.Cl.Cl.NC[C@H]1O[C@H](O[C@H]2[C@H](OCCCCCCCCCCCCN3CC[C@@H](c4ccc(F)cc4)[C@H](COc4ccc5c(c4)OCO5)C3)[C@@H](O[C@H]3O[C@H](CO)[C@@H](O)[C@H](N)[C@H]3O)[C@H](N)C[C@@H]2N)[C@H](N)C[C@@H]1O | 1 | 2 | – | 0.06 | 100 | 56 | Non-Toxic | 0.25 | 8 to 256 | Active | ≤ 5 | 0.19 | < 0.5 | – |
